Data reported in paper PMC11227858 (Drug Design, Development and Therapy, 2024).
Entries after “also recorded” stand apart in the source; their conditions may differ.

Legend:
[1] = type: in vivo, human
Safety evaluation = type: in vivo, human
Procedure, shortened: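 Adults with chronic musculoskeletal non-cancer pain received one 2-min IV injection in a single-centre, open-label, ascending-dose design, with a 2-person 0.75 mg pretest. Monitoring covered vital signs to 72 h, SpO2 to 8 h, Holter from −30 min to 24 h, ECG at 48/72 h, 72 h labs, and injection-site checks to 6 h. AEs were graded by system/severity and drug relation; groups compared by Fisher's exact or chi-square.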

With `COc1ccsc1CNCC[C@@]1(c2ccccn2)CCOC2(CCCC2)C1` [Oliceridine, [(3-methoxythiophen-2-yl)methyl]({2-[(9R)-9-(pyridin-2-yl)-6-oxaspiro-[4.5]decan-9-yl]ethyl})amine] the “Participants achieving Cmax approximately 2 minutes post-administration” value ([1]; 0.75 mg group (11 of 12)) was 91.7%, the “Participants reaching Cmax around 5 minutes” value ([1]; 0.75 mg group (one participant)) was 8.3% and the “Participants attaining peak concentration at about 2 min” value ([1]; 1.5 mg group (9 of 10)) was 90%. For the same compound, the “Participants attaining peak concentration at about 3 min” value ([1]; 1.5 mg group (one participant, intravenous line blockage)) was 10%, the “Participants attaining peak at around 10 min” value ([1]; 3.0 mg group (1 participant)) was 10% and the “Participants attaining peak at about 2 min” value ([1]; 3.0 mg group (4 of 10)) was 40%. For the same compound, the “Participants attaining peak at approximately 5 min” value ([1]; 3.0 mg group (5 participants)) was 50%, the Tmax ([1]; human, plasma, iv) was 2.04 to 4.98 min and the half-life ([1]; human, plasma, iv) was 111 to 125 min. For the same compound, the Safety and tolerability (Safety evaluation; Chinese patients with chronic non-cancer pain, 0.75 mg to 3.0 mg) was “safe and well tolerated”, the “TEAEs leading to discontinuation of the study” value (Safety evaluation; all doses) was “none of the TEAEs led to discontinuation of the study” and the “Severe TEAEs” value (Safety evaluation; all doses, 32 participants) was “no reports of severe TEAEs”. The “Serious adverse events (SAEs)” value (Safety evaluation; single IV dose 0.75-3.0 mg, 32 participants) was “no serious adverse events were observed; also recorded: No SAEs were reported”.
